Experimental findings from ChEMBL document CHEMBL1122679, “Beta-adrenergic blocking agents: substituted phenylalkanolamines. Effect of side-chain length on beta-blocking potency in vitro” (J Med Chem, 1984) are described below.

As usually defined, the logP is the decadic logarithm of the partition coefficient of the neutral form, usually between octanol and water.

One data set is filed under the species Cavia porcellus. The data set is described as follows: Beta-adrenoceptor blocking potency in the isolated guinea pig heart, giving 50% inhibition of isoproterenol-induced tachycardia relative to oxprenolol.
Settings: not given
It is filed as functional.
On to `NC(=O)c1cc(OCCNCC(O)c2ccccc2)ccc1O` (stereo unspecified), for which the Relative activity was found to be 0.011.
Compound `NC(=O)c1cc(OCCNCC(O)CCc2ccccc2)ccc1O` (stereo unspecified) had a Relative activity of 0.19.
`COc1ccccc1CCCC(O)CNCCOc1ccc(O)c(C(N)=O)c1` (stereo unspecified) had a Relative activity of 0.1.
In turn, `COc1ccccc1C(O)CNCCOc1ccc(O)c(C(N)=O)c1` (stereo unspecified) had a Relative activity of 0.33.
On the same count and under the same terms, the result for `COc1ccccc1CCC(O)CNC(C)(C)C` (stereo unspecified) reads 0.012; that for `COc1ccccc1CC(O)CNCCOc1ccc(O)c(C(N)=O)c1` (stereo unspecified), 0.061.
Still for that read-out and setting: to `COc1ccccc1OCC(O)CNC(C)(C)C` (stereo unspecified) belongs 0.45; to `NC(=O)c1cc(OCCNCC(O)CCCCc2ccccc2)ccc1O` (stereo unspecified), 0.018; to `NC(=O)c1cc(OCCNCC(O)Cc2ccccc2)ccc1O` (stereo unspecified), 0.018.
Same read-out and setting: to `COc1ccccc1CCCCC(O)CNCCOc1ccc(O)c(C(N)=O)c1` (stereo unspecified) belongs 0.068; to `Cc1ccccc1CCC(O)CNCCOc1ccc(O)c(C(N)=O)c1` (stereo unspecified), 0.3.
`COc1ccccc1CCC(O)CNCCOc1ccc(O)c(C(N)=O)c1` (stereo unspecified) had a Relative activity of 1.8.
For `C=CCOc1ccccc1OCC(O)CNC(C)C` (stereo unspecified) [OXPRENOLOL], the Relative activity stood at 1.

System in a further data set: not listed separately
The data set is described as follows: pK value is evaluated. In kind it is ADME. Particulars: read-out: pK. Put shortly: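 Spectrophotometric determination. Dilute solutions were circulated through a glass electrode and a 1-cm spectrophotometer cell. pKa was calculated from the pH-dependent spectra.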
For the compound `COc1ccccc1CCC(O)CNC(C)(C)C` (stereo unspecified), the pKa was 9.9.
In the case of `COc1ccccc1OCC(O)CNCCOc1ccc(O)c(C(N)=O)c1` (stereo unspecified), the pKa worked out at 8.8.
Consider `COc1ccccc1OCC(O)CNC(C)(C)C` (stereo unspecified), for which the pKa came out at 9.8.
As to `COc1ccccc1CCC(O)CNCCOc1ccc(O)c(C(N)=O)c1` (stereo unspecified), the pKa came to 8.9.
On to `C=CCOc1ccccc1OCC(O)CNC(C)C` (stereo unspecified) [OXPRENOLOL], for which the pKa turned out to be 9.4.

The species entered for another data set is Cavia porcellus. Briefly: Compound was evaluated for beta-adrenoceptor blocking potency in the isolated guinea pig, giving 50% inhibition of isoproterenol-induced tachycardia relative to oxprenolol. It is filed as functional.
Settings: not given
As to `COc1ccc(CCC(O)CNCCOc2ccc(O)c(C(N)=O)c2)cc1` (stereo unspecified), the Relative activity is given as 0.029.
With `COc1ccccc1OCC(O)CNCCOc1ccc(O)c(C(N)=O)c1` (stereo unspecified), the Relative activity is 6.9.

System in a further data set: not listed separately
Briefly: Partition coefficient (logP). In kind it is physicochemical. The following applies: octanol/water. In short, it runs like this: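 Octanol/buffer partitioning. Compounds at about 10^-4 M in 0.067 M pH 7.4 phosphate buffer (octanol-saturated) were shaken with buffer-saturated 1-octanol for 1 h at 25.0 °C, then centrifuged. Concentrations in each phase were measured spectrophotometrically. The coefficient was taken as the octanol/buffer concentration ratio, done in triplicate.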
`C=CCOc1ccccc1OCC(O)CNC(C)C` (stereo unspecified) [OXPRENOLOL] came in with a logP of 0.2.

Still in this data set, the particulars now being: octanol/water; read-out: logP.
On to `NC(=O)c1cc(OCCNCC(O)c2ccccc2)ccc1O` (stereo unspecified), for which the log partition coefficient (logP) is 1.24.
Same read-out and setting: to `COc1ccccc1CCC(O)CNC(C)(C)C` (stereo unspecified) belongs -0.21; to `COc1ccccc1OCC(O)CNCCOc1ccc(O)c(C(N)=O)c1` (stereo unspecified), 1.14.
The same measure, in the same setting: to `COc1ccccc1OCC(O)CNC(C)(C)C` (stereo unspecified) belongs -0.44.
With `COc1ccccc1CCC(O)CNCCOc1ccc(O)c(C(N)=O)c1` (stereo unspecified), the logP worked out at 1.56.

For another data set, the species on record is Cavia porcellus. Briefly: Beta-adrenoceptor blocking potency in the isolated guinea pig heart, giving 50% inhibition of isoproterenol-induced tachycardia. In kind it is functional.
Settings: not given
Put shortly:
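Langendorff-perfused isolated hearts from male Pirbright guinea pigs (330-640 g), removed under urethane anesthesia (1.5 g/kg ip). Perfusion with oxygenated Krebs-Henseleit plus ascorbic acid and NaEDTA at 36 °C. Heart rate recorded continuously. After ~30 min control, DL-isoproterenol sulfate (0.005 µg/mL) was added to the perfusate. Increasing compound concentrations were then given, 10 min each, against the isoproterenol tachycardia.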
As for `NC(=O)c1cc(OCCNCC(O)c2ccccc2)ccc1O` (stereo unspecified), the “-Log concentration” value came out at 5.66 log_unit.
Still for that read-out and setting: the result for `COc1ccc(CCC(O)CNCCOc2ccc(O)c(C(N)=O)c2)cc1` (stereo unspecified) reads 6.07 log_unit; that for `NC(=O)c1cc(OCCNCC(O)CCc2ccccc2)ccc1O` (stereo unspecified), 6.9 log_unit.
`COc1ccccc1CCCC(O)CNCCOc1ccc(O)c(C(N)=O)c1` (stereo unspecified): the “-Log concentration” value is given as 6.6 log_unit.
Still for that read-out and setting: to `COc1ccccc1C(O)CNCCOc1ccc(O)c(C(N)=O)c1` (stereo unspecified) belongs 7.12 log_unit; to `COc1ccccc1CCC(O)CNC(C)(C)C` (stereo unspecified), 5.67 log_unit; to `COc1ccccc1OCC(O)CNCCOc1ccc(O)c(C(N)=O)c1` (stereo unspecified), 8.45 log_unit.
As to `COc1ccccc1CC(O)CNCCOc1ccc(O)c(C(N)=O)c1` (stereo unspecified), the “-Log concentration” value was 6.39 log_unit.
Same read-out and setting: to `COc1ccccc1OCC(O)CNC(C)(C)C` (stereo unspecified) belongs 7.26 log_unit; to `NC(=O)c1cc(OCCNCC(O)CCCCc2ccccc2)ccc1O` (stereo unspecified), 5.85 log_unit.
Same read-out and setting: to `NC(=O)c1cc(OCCNCC(O)Cc2ccccc2)ccc1O` (stereo unspecified) belongs 5.84 log_unit; to `COc1ccccc1CCCCC(O)CNCCOc1ccc(O)c(C(N)=O)c1` (stereo unspecified), 6.43 log_unit.
On to `Cc1ccccc1CCC(O)CNCCOc1ccc(O)c(C(N)=O)c1` (stereo unspecified), for which the “-Log concentration” value turned out to be 7.08 log_unit.
For `COc1ccccc1CCC(O)CNCCOc1ccc(O)c(C(N)=O)c1` (stereo unspecified), the “-Log concentration” value stood at 7.85 log_unit.
Same read-out and setting: the result for `C=CCOc1ccccc1OCC(O)CNC(C)C` (stereo unspecified) [OXPRENOLOL] reads 7.6 M l-1.
